“And” between values parts separate entries of the source, which are not always exact repeats. Equal entries are not always repeated.
What was measured:
Type in all cases: biochemical
eEF-2K [1] = target: T1, eEF-2K (Homo sapiens, UniProt O00418); assay: time dependent inhibition
Procedure, shortened: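 eEF-2K (100 nM) incubated with test compound (0–500 μM) for 0–120 min in 25 mM HEPES pH 7.5, BSA, DTT, 5% DMSO. ADP protection used 0/250 μM compound ± 4 mM ADP; glutathione used 2.5 mM for 1 h. Diluted 50-fold into 30 °C assay buffer (150 μM CaCl2, 1 μM calmodulin, 50 μM peptide), started with 100 μM [γ-32P]ATP, read by P81 counting. E•I* formation fitted exponentially or globally for Kd, k2.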

eEF-2K [2] = target: T1, eEF-2K; assay: eEF-2K kinase assay, dose response; conditions: 100 μM ATP
eEF-2K [3] = target: T1, eEF-2K; assay: recovery experiments after 50-fold dilution, loss of E•I*
eEF-2K [4] = target: T1, eEF-2K; assay: ADP binding to eEF-2K
eEF-2K C146A = eEF-2K C146A (Homo sapiens, UniProt O00418, C146A); assay: kinase dose response and recovery assays with the C146A mutant
eEF-2K Y236F = eEF-2K Y236F (Homo sapiens, UniProt O00418, Y236F); assay: kinase dose response and recovery assays with the Y236F mutant
eEF-2K C146S = eEF-2K C146S (Homo sapiens, UniProt O00418, C146S); assay: kinase dose response and recovery assays with the C146S mutant
[5] = 1 mM, 1 hour incubation, rapidly diluted

COc1cccc(C2C(C#N)C(=O)NC(=O)C2C#N)c1 (stereo not shown) [MDP, 4-(3-methoxyphenyl)-2,6-dioxo-3,5-piperidinedicarbonitrile]
kobs for the formation of E•I* complex (eEF-2K [1]; MDP 500 μM): 0.0031 ± 0.0002 s⁻¹
h (hill coefficient) (eEF-2K [2]; 60 minutes preincubation): 0.93 ± 0.01
kobs for the loss of the E•I* complex (recovery of activity) (eEF-2K [3]; MDP 500 μM, 60 min, diluted 50-fold): 0.00056 s⁻¹ and 0.00056 ± 0.00003 s⁻¹

Nc1ncnc2c1ncn2[C@@H]1O[C@H](COP(=O)(O)OP(=O)(O)O)[C@@H](O)[C@H]1O [ADP]
Ki (eEF-2K [4]): ~1 mM

N#CC1=C(N)SC(N)=C(C#N)C1c1ccccc1F [DFTD, 2,6-diamino-4-(2-fluorophenyl)-4H-thiopyran-3,5-dicarbonitrile]
Kd (eEF-2K [1]): 140 µM
kobs for the formation of the E•I* complex (eEF-2K [1]; DFTD 250 μM in the absence of ADP): 0.0015 ± 0.0003 s⁻¹
kobs for the formation of the E•I* complex (eEF-2K [1]; DFTD 250 μM in the presence of ADP (4 mM)): 0.0002 ± 0.00003 s⁻¹
effect of glutathione on the inactivation or the reversibility rate (eEF-2K [1]; DFTD 250 μM pre-incubated with 2.5 mM glutathione for 1 hour): no significant effect
enzyme covalently bound at saturation (eEF-2K [1]; at saturation): approximately 75%
slow equilibrium on the enzyme (=k2/k-2) (eEF-2K [1]; global fit of Figures 2B and 2C): 2.8
k2 (inactivation step) (eEF-2K [1]; global fit of time-dependent and recovery experiments, KinTek Global Explorer): 0.0017 s⁻¹
IC50 (eEF-2K C146A): 890 µM
time-dependence of inhibition (eEF-2K C146A): no time-dependence
recovery of enzyme activity after dilution (eEF-2K C146A; [5]): maximal activity was attained immediately
IC50 (eEF-2K [2]; apparent IC50, 10 minute incubation): 110 µM
IC50 (eEF-2K Y236F): 105 µM
recovery of enzyme activity after dilution (eEF-2K Y236F; [5]): slow recovery of activity
k-2 (disappearance of E•I*) (eEF-2K [3]; 250 μM, 1 hour incubation, 50-fold dilution, first order fit): 0.0006 s⁻¹
recovery of enzyme activity after dilution (eEF-2K [3]; wild type, 1 mM, 1 hour incubation, rapidly diluted): slow recovery of activity
IC50 (eEF-2K C146S): 655 µM
time-dependence of inhibition (eEF-2K C146S): no time-dependence
recovery of enzyme activity after dilution (eEF-2K C146S; [5]): maximal activity was attained immediately

Reference: paper PMC6482285 (Chembiochem : a European journal of chemical biology, 2014)
